The M2OR odorant receptor database

Assays:
Conditions in all cases: stereoisomer not certain
[1] = biological target: T1, OR10G2 (Homo sapiens) (UniProt Q8NGC3)
T1 sequence (whole entry): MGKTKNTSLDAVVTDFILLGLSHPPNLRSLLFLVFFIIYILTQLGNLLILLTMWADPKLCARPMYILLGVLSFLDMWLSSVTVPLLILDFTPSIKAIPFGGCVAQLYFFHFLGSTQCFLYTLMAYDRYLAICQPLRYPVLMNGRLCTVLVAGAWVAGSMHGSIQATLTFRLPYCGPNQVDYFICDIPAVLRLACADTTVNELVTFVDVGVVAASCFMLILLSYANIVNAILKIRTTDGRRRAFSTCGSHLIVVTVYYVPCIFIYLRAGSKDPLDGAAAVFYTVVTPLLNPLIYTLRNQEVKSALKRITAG
Method in brief: (§1)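 Transient luciferase assays in mammalian cell lines were common, though methods varied by source. The values come from published papers and their supplementary material, with extra details from the original authors when needed. Responsive refers to a measured signal the original authors judged statistically different from baseline, and non-responsive (inactive) to the remainder.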

[2] = biological target: T2, OR10G3 (Homo sapiens) (UniProt Q8NGC4)
T2 sequence (whole entry): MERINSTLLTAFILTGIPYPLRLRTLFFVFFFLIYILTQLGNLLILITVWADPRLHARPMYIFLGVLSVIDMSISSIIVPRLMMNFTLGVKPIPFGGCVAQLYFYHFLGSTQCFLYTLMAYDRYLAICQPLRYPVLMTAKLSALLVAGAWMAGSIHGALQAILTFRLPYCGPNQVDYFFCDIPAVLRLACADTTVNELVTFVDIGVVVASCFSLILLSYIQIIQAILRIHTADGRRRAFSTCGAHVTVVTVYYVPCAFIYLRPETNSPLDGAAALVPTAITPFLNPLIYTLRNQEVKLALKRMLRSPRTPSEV
Method in brief: as §1

[3] = biological target: T3, OR10G4 (Homo sapiens) (UniProt Q8NGN3)
T3 sequence (whole entry): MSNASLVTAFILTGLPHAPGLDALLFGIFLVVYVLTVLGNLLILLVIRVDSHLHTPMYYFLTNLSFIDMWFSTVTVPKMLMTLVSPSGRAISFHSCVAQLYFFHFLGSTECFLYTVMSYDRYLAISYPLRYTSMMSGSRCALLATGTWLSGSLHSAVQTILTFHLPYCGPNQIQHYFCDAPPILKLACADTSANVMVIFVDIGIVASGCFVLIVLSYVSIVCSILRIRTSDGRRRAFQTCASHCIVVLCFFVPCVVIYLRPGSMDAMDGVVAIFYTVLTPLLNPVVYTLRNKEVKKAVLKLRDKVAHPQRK
Method in brief: as §1

[4] = biological target: T4, OR10G6 (Homo sapiens) (UniProt Q8NH81)
T4 sequence (whole entry): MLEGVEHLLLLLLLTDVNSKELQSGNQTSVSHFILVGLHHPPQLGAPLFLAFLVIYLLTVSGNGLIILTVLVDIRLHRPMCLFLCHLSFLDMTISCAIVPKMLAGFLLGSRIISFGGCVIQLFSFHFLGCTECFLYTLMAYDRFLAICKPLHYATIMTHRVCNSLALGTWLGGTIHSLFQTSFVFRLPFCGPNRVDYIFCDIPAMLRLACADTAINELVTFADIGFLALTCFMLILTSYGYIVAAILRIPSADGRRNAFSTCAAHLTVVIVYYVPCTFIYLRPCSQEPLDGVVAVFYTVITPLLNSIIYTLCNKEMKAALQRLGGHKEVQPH
Method in brief: as §1

[5] = biological target: T5, OR10G7 (Homo sapiens) (UniProt Q8NGN6)
T5 sequence (whole entry): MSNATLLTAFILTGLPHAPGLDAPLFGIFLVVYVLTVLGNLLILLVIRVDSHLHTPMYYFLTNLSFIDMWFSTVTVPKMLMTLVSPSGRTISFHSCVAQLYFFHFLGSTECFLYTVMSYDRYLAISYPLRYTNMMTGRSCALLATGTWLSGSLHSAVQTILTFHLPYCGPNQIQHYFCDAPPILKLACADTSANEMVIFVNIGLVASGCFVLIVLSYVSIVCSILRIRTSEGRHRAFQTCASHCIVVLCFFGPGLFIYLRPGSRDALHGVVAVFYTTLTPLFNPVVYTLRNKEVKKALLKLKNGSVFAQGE
Method in brief: as §1

[6] = biological target: T6, OR10G8 (Homo sapiens) (UniProt Q8NGN5)
T6 sequence (whole entry): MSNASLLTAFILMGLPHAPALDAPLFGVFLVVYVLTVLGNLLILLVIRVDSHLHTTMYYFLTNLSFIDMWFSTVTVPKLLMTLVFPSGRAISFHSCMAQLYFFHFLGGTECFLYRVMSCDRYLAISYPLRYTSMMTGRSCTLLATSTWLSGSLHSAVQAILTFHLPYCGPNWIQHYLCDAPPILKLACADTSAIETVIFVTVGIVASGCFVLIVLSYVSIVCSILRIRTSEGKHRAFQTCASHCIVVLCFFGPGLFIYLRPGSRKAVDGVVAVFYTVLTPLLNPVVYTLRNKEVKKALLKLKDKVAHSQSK
Method in brief: as §1

[7] = biological target: T7, OR10G9 (Homo sapiens) (UniProt Q8NGN4)
T7 sequence (whole entry): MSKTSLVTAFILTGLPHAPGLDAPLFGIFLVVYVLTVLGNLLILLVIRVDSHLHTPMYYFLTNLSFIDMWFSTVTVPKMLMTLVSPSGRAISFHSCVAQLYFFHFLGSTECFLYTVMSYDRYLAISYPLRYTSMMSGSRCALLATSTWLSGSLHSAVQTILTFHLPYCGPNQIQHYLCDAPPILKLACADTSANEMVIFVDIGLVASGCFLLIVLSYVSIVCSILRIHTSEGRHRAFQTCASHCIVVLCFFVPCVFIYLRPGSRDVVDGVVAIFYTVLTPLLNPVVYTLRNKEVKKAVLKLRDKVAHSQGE
Method in brief: as §1

[8] = biological target: T8, OR10H1 (Homo sapiens) (UniProt Q9Y4A9)
T8 sequence (whole entry): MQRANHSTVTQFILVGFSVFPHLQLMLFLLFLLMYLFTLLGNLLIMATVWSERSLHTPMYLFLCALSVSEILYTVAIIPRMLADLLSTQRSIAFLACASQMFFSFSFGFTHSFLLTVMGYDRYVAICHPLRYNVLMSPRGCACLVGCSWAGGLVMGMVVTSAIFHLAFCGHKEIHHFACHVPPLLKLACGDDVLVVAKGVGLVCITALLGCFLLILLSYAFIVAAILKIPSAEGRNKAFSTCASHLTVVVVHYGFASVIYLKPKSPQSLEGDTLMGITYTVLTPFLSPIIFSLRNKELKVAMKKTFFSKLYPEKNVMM
Method in brief: as §1

[9] = biological target: T9, OR10H2 (Homo sapiens) (UniProt O60403)
T9 sequence (whole entry): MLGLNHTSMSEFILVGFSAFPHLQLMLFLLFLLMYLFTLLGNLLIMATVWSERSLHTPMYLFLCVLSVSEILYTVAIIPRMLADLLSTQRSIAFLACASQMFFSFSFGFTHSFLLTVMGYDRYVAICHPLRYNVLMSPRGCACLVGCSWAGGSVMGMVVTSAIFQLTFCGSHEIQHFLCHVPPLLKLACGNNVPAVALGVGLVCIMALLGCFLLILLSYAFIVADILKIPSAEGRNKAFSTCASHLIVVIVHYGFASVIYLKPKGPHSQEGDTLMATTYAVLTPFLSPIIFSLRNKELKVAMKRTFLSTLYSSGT
Method in brief: as §1

[10] = biological target: T10, OR10H3 (Homo sapiens) (UniProt O60404)
T10 sequence (whole entry): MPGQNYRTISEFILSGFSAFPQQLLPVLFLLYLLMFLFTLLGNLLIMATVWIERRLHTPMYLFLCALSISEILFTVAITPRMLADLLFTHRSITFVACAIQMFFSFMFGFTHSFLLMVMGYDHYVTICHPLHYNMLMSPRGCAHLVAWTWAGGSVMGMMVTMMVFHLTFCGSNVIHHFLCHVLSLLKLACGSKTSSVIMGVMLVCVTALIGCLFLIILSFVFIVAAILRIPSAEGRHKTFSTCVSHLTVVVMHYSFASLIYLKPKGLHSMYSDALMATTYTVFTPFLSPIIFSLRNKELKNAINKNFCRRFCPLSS
Method in brief: as §1

Measured: odorant receptor agonist call;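 further: active if original authors judged signal statistically different from baseline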

Cc1cnc(C)c(C)n1
inactive: all assays above
